High-throughput results as filed in PubChem BioAssay.
Lipid droplet = modulators of hepatic lipid droplet formation. inhibition, % at 6.5 µM. 0.4% of 240,000 active. AML12 mouse hepatocytes, oleate lipid droplets, BODIPY imaging;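 active = lipid droplet intensity inhibited by at least 50%, with more than 500 cells counted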
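Assay system: AML12 hepatocytes (mouse) / Also added: 100 µM oleic acid challenge / Times: overnight treatment with compound plus oleate / Detection: high-content imaging of BODIPY-stained droplets and DAPI nuclei / Evaluation: % inhibition of lipid droplet signal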
SR-BI uptake up = enhances SR-BI lipid uptake from DiI-HDL | CHO ldlA[mSR-BI] cells, DiI-HDL uptake fluorescence, 3 h; 100 = double the neutral-control signal | AID 504775 | activation, % at 12.5 µM | 0.096% of 320,000 active;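 active = mean replicate activation of at least 60% and every replicate at or above 60%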
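Test system: SR-BI-overexpressing, LDLR-lacking CHO cells. Measured by: DiI fluorescence, bottom read. Medium: Ham's F12 with 0.5% BSA, HEPES 25 mM, pH 7.4. Timing: 3 h uptake period with compound, 37 °C.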
CR mimetic SO = yeast age-related superoxide inhibition as caloric restriction mimetic. S. cerevisiae aged cells, superoxide DHE fluorescence; stronger effect = lower value. superoxide response (% of plate mean), % at 10 µM. 0.18% of 330,000 active;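 active = superoxide response under a set limit, about three screen SD below normal, cut at about 65% in these data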;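 note: yeast aged for seven days with compound at 30 °C before DHE staining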
AHR activator = activators of human aryl hydrocarbon receptor. P35869. AHR-responsive luciferase reporter cells, luminescence. activation, % at 5 µM. 2.5% of 320,000 active. AID 2796; in the data active = activation above about 47%
SMARCA2 act = SMARCA2 function activation, primary screen. AID 652017. activation, % at 9.1 µM. 1% of 370,000 active. MG213 cells, MMTV-luciferase reporter, dexamethasone, overnight; in the data active = activation above about 7.8%
SR-BI DiI inh = blocks mouse SR-BI lipid uptake from DiI-HDL. ldlA[mSR-BI] CHO cells, DiI-HDL uptake fluorescence, 3 h. inhibition, % at 12.5 µM. 0.96% of 320,000 active. AID 488896;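 active = mean replicate inhibition of at least 70% and a set share of replicates each scoring 70 or more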
Target sequence (Q61009 whole entry, looked up): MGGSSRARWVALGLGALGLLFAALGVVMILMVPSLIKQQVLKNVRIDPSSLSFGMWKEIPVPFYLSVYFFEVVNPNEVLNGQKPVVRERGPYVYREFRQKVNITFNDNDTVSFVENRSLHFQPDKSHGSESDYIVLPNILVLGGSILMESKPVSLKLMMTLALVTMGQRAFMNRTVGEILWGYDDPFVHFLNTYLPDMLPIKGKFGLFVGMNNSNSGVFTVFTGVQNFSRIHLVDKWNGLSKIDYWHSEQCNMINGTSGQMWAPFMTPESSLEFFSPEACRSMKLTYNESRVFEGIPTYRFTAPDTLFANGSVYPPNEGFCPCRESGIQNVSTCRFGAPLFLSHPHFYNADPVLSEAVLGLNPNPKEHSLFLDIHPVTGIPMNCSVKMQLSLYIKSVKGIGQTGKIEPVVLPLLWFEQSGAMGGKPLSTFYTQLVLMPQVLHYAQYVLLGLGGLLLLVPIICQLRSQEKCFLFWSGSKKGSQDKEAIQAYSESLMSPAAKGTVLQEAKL
SMARCA2 act conf = confirmation of SMARCA2 (BRM) function activators; shares compounds with SMARCA2 act; activation, % at 9.1 µM; MG213 cells, MMTV-luciferase with dexamethasone, luminescence, overnight; MG213 cells expressing E1A, Rb sequestered; DMSO wells 0%, reference activator 100%; 30% of 3,500 active;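 active = activation above its plate's cutoff, the mean activation of tested wells plus 3 SD, cut at about 7.9% in these data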
GAL4-VP16 Luc = GAL4-VP16 reporter activation counter-screen; activation, % at 9.1 µM; shares compounds with SMARCA2 act; HEK293 GAL4-VP16 pG5luc reporter, luciferase luminescence; scaled: DMSO wells 0%, SAHA wells 100%; 41% of 3,500 active; AID 686939;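 active = activation above the solvent-only control well mean plus 3 SD, averaged across control plates, cut at about 5.2% in these data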
Large screens that a line does not name were inactive (follow-up assays come after a bar, where shown). A selection: hits, their analogues and other compounds. The true share with any hit is near 4.3%.

COc1cc(OCc2ccccc2)c2c(CCC(=O)O)cc(=O)oc2c1	SMARCA2 act 8.5 (no result: Lipid droplet, CR mimetic SO, AHR activator) | SMARCA2 act conf inactive | GAL4-VP16 Luc inactive
Nc1nc2c(ncn2[C@@H]2O[C@H](C(=O)N[C@@H](Cc3ccccc3)C(=O)NCC3CCCCC3)[C@@H](O)[C@H]2O)c(=O)[nH]1	none (no result: Lipid droplet, SR-BI uptake up, CR mimetic SO, AHR activator, SR-BI DiI inh)
CCCc1cc(C(=O)Nc2ccc(C)cc2)no1	SMARCA2 act 11.6 (no result: Lipid droplet) | SMARCA2 act conf inactive | GAL4-VP16 Luc 6.9
COc1ccc(OCc2cc(C(=O)NC(C)c3nc(C)cs3)no2)c(Cl)c1 (stereo unspecified)	none (no result: Lipid droplet, SR-BI uptake up, CR mimetic SO, AHR activator, SR-BI DiI inh)
O=C(Cn1nnc(-c2ccccc2)n1)NNC(=O)c1cccc([N+](=O)[O-])c1	none (no result: SR-BI uptake up, SR-BI DiI inh)
C=CCN1C(=O)/C(=C/c2ccc(OC)cc2)S/C1=N/c1nccs1	SMARCA2 act 10 | SMARCA2 act conf inactive | GAL4-VP16 Luc inactive
NC(=O)CSc1nc2ccccc2c(=O)n1Cc1ccccc1	none (no result: Lipid droplet)
Cc1ccc(OCCCCCCN2CCNCC2)c(Br)c1	SMARCA2 act 11.1 (no result: Lipid droplet) | SMARCA2 act conf inactive | GAL4-VP16 Luc 9.7
CC(C)(C)Cc1c(-c2ccc(Cl)cc2)nc2ccc(Cl)cn12	none (no result: Lipid droplet, SR-BI uptake up, CR mimetic SO, AHR activator, SR-BI DiI inh)
CCc1nn(CC(=O)N2CCN(c3ccc(OC)cc3)CC2)c(=O)c2cc3occc3n12	SMARCA2 act 8.4 | SMARCA2 act conf inactive | GAL4-VP16 Luc inactive
Nc1[nH]c(C(=O)c2ccccc2)c(-c2ccccc2Br)c1C(=O)c1cccs1	none (no result: Lipid droplet, SR-BI uptake up, CR mimetic SO, AHR activator, SR-BI DiI inh)
Cc1noc(C)c1NC(=O)N(C)C[C@H]1OCc2cn(nn2)CCCC(=O)N([C@H](C)CO)C[C@@H]1C	none (no result: Lipid droplet, SR-BI uptake up, CR mimetic SO, AHR activator, SR-BI DiI inh)
c1ccc(-n2cnc3cc(NCc4ccco4)ccc32)cc1	SMARCA2 act 9.6 | SMARCA2 act conf inactive | GAL4-VP16 Luc 8.2
Clc1ccc2nc(-c3ccc4c(c3)OCO4)cn2c1	none
Cc1ccc(-c2nc(CN3CCCCC3)cc(CN3CCCCC3)c2O)cc1	SMARCA2 act 8.2 | SMARCA2 act conf inactive | GAL4-VP16 Luc inactive
O=C1NC(=O)/C(=C\c2ccsc2)N1	none
CCCCCOC(=O)NCC(O)c1ccccc1 (stereo unspecified)	SMARCA2 act 12.9 (no result: Lipid droplet) | SMARCA2 act conf inactive | GAL4-VP16 Luc 11.3
CCNC(=O)NC(=O)C(C)Sc1nc2cc(C(=O)OC)ccc2c(=O)n1-c1ccccc1 (stereo unspecified)	SMARCA2 act 9.4 (no result: Lipid droplet) | SMARCA2 act conf inactive | GAL4-VP16 Luc inactive
N#CC1=C(N)Oc2n[nH]c(-c3cccnc3)c2C1c1ccc([N+](=O)[O-])o1 (stereo unspecified)	SMARCA2 act 10.2 | SMARCA2 act conf inactive | GAL4-VP16 Luc inactive
COc1ccc(C(=O)NC(=S)NNC(=O)c2cnccn2)cc1	SMARCA2 act 33 | SMARCA2 act conf inactive | GAL4-VP16 Luc inactive
CCOC(=O)[C@@]12CCCC=C1N(CCc1ccc(Cl)cc1)C(=O)[C@H]2CC(=O)NCc1cccs1	none (no result: Lipid droplet, SR-BI uptake up, CR mimetic SO, AHR activator, SR-BI DiI inh)
COc1cc(-c2cc(=O)c3ccc(O)cc3o2)cc(OC)c1OC	none (no result: Lipid droplet, SR-BI uptake up, CR mimetic SO, AHR activator, SR-BI DiI inh)
CC[C@H](C)C(=O)O[C@H]1CCC=C2C=C[C@H](C)[C@H](CC[C@@H]3C[C@@H](O)CC(=O)O3)[C@H]21	SMARCA2 act 11 | SMARCA2 act conf inactive | GAL4-VP16 Luc inactive
C/C(=N\NC(N)=S)c1ccccc1	SMARCA2 act 8.0, SR-BI DiI inh 86.4 | SMARCA2 act conf inactive | GAL4-VP16 Luc inactive
COc1ccc(N2CCN(c3nc(=S)n(-c4ccccc4)c(C)c3C(C)=O)CC2)cc1	none
Cc1cccc(NC(=O)CN2C(=O)N/C(=C\c3ccccc3OCc3ccc(C(=O)O)cc3)C2=O)c1	SMARCA2 act 8.7 | SMARCA2 act conf inactive | GAL4-VP16 Luc inactive
